# Test results reported in article PMC9299227 (Diabetes, Obesity & Metabolism, 2021).
# Tests used:
# participants with T2D = settings: 26 weeks, cited from earlier work
# [1] = Plasma tirzepatide pharmacokinetics, non-compartmental analysis; assay type: in vivo; settings: human, sc, 5 mg
# Summary of the method: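 Noncompartmental PK on plasma drug levels after weekly SC abdominal dosing at 5 mg for weeks 1-8. Sampling spanned one 168-h interval after the day 1 dose and up to 840 h after the last dose on day 50. Steady-state CL/F and Vz/F were estimated as extravascular parameters and summarized descriptively by dose level.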
# [2] = tested on: Japanese participants with type 2 diabetes; test: Seven-point self-monitored plasma glucose; assay type: in vivo, human; settings: week 2 to week 8, all doses of tirzepatide
# Summary of the method: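 Patients with T2D receive weekly SC injections of test compound (escalating to 5, 10 or 15 mg) or placebo into the abdominal wall for 8 weeks. Plasma glucose is self-monitored at seven time points across the day and profiled as an arithmetic mean at day 57. Change from baseline is analysed by mixed-effects model (regimen fixed, participant random) as LS means with 95% CI.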
# [3] = tested on: Japanese participants with type 2 diabetes; test: Body weight, change from baseline versus placebo; assay type: in vivo, human; settings: P < .0001
# Summary of the method: (§1)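 Randomized, participant- and investigator-blind, placebo-controlled trial. Adults aged 20-70 with T2D for ≥1 year and BMI 20-35 kg/m2; metformin or DPP-4 inhibitor withdrawn ≥28 days before dosing. Once-weekly SC abdominal-wall injections for 8 weeks, rotating four sites. Escalation: 5 mg fixed; 2.5→5→10 mg; 5→10→15 mg. Change from baseline by mixed-effects model (regimen fixed, participant random, day and regimen-by-day terms); LS means, 95% CI, P<.05.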
# [4] = tested on: Japanese participants with type 2 diabetes; test: Meal intake and subjective appetite sensation; assay type: in vivo, human
# Summary of the method: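 Once-weekly SC test compound (5, 10 or 15 mg groups, escalated) or placebo into the abdominal wall for 8 weeks. Standardized lunch and dinner are given and intake is recorded. Hunger, fullness, satiety and prospective food consumption are rated on a 100-mm VAS before and 4-5 h after the meal. Overall score is the mean of satiety, fullness, (100 − prospective consumption) and (100 − hunger).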
# [5] = tested on: Japanese participants with type 2 diabetes; test: HbA1c, change from baseline versus placebo; assay type: in vivo, human; settings: for HbA1c, LS mean decrease from baseline versus placebo: P < .0001
# Summary of the method: as §1
# [6] = tested on: Japanese participants with type 2 diabetes; test: Safety and tolerability; assay type: in vivo, human
# [7] = tested on: Japanese participants with type 2 diabetes; test: Fasting plasma glucose, change from baseline versus placebo; assay type: in vivo, human; settings: P < .0001
# Summary of the method: as §1
# [8] = tested on: Japanese participants with type 2 diabetes; test: Serum lipids; assay type: in vivo, human
# [9] = 5-mg group (5 mg weeks 1-8), SC once weekly, 8 weeks, N = 11
# [10] = 10-mg group (2.5 mg weeks 1-2, 5 mg weeks 3-4, 10 mg weeks 5-8), SC once weekly, N = 12
# [11] = 15-mg group (5 mg weeks 1-2, 10 mg weeks 3-6, 15 mg weeks 7-8), SC once weekly, N = 16
structure (smiles),measurement,setting,value
CC[C@H](C)[C@H](NC(=O)[C@H](CC(C)C)NC(=O)[C@H](Cc1c[nH]c2ccccc12)NC(=O)[C@H](CCC(N)=O)NC(=O)[C@@H](NC(=O)[C@H](Cc1ccccc1)NC(=O)[C@H](C)NC(=O)[C@H](CCCCNC(=O)COCCOCCNC(=O)COCCOCCNC(=O)CC[C@H](NC(=O)CCCCCCCCCCCCCCCCCCC(=O)O)C(=O)O)NC(=O)[C@H](CCC(N)=O)NC(=O)[C@H](C)NC(=O)[C@@H](NC(=O)[C@H](CCCCN)NC(=O)[C@H](CC(=O)O)NC(=O)[C@H](CC(C)C)NC(=O)C(C)(C)NC(=O)[C@@H](NC(=O)[C@H](CO)NC(=O)[C@H](Cc1ccc(O)cc1)NC(=O)[C@H](CC(=O)O)NC(=O)[C@H](CO)NC(=O)[C@@H](NC(=O)[C@H](Cc1ccccc1)NC(=O)[C@@H](NC(=O)CNC(=O)[C@H](CCC(=O)O)NC(=O)C(C)(C)NC(=O)[C@@H](N)Cc1ccc(O)cc1)[C@@H](C)O)[C@@H](C)O)[C@@H](C)CC)[C@@H](C)CC)C(C)C)C(=O)N[C@@H](C)C(=O)NCC(=O)NCC(=O)N1CCC[C@H]1C(=O)N[C@@H](CO)C(=O)N[C@@H](CO)C(=O)NCC(=O)N[C@@H](C)C(=O)N1CCC[C@H]1C(=O)N1CCC[C@H]1C(=O)N1CCC[C@H]1C(=O)N[C@@H](CO)C(N)=O [tirzepatide],Body weight reduction,"participants with T2D; 5-, 10-, and 15-mg doses versus placebo","significant, dose‐dependent reductions in body weight for the 5‐, 10‐, and 15‐mg doses of tirzepatide versus placebo"
same,HbA1c reduction,"participants with T2D; doses 1, 5, 10, and 15 mg, versus placebo","significant dose‐dependent reductions in HbA1c at all doses (1, 5, 10, and 15 mg) versus placebo"
same,Vd/F,[1],5.27 L
same,Seven-point SMPG daily profile compared with placebo,[2],improved overall daily SMPG profiles compared with placebo
same,"Body weight, LS mean decrease from baseline (95% CI) versus placebo","[3]; week 8, 5-mg group",3.4 (2.0‐4.8) kg
same,"Body weight, LS mean decrease from baseline (95% CI) versus placebo","[3]; week 8, 10-mg group",5.0 (3.6‐6.5) kg
same,"Body weight, LS mean decrease from baseline (95% CI) versus placebo","[3]; week 8, 15-mg group",6.6 (5.3‐7.9) kg
same,Overall appetite score,"[4]; average of four VAS scores, among treatment groups (Figure S5)",overall appetite score was not different among the treatment groups
same,"Hunger and fullness scores, visual analog scale, compared with placebo","[4]; lunch and dinner, all tirzepatide dose levels (Figure S5)",numerically decreased hunger and fullness scores
same,Percentage of meal intake compared with placebo,"[4]; week 8, standardized meals (Figure S4)",dose‐dependent decrease in the percentage of meal intake compared with placebo
same,"HbA1c, LS mean decreases from baseline versus placebo, across treatment groups","[5]; 8 weeks, 95% CI 1.2%-1.9%, P < .0001 for all treatment groups",up to 1.6%
same,"HbA1c, LS mean decrease from baseline versus placebo","[5]; week 8, 5-mg group, 95% CI 0.8%-1.5%",1.1%
same,"HbA1c, LS mean decrease from baseline versus placebo","[5]; week 8, 10-mg group, 95% CI 0.9%-1.7%",1.3%
same,"HbA1c, LS mean decrease from baseline versus placebo","[5]; week 8, 15-mg group, 95% CI 1.2%-1.9%",1.6%
same,"Abdominal discomfort, treatment-emergent adverse event",[6]; [9],0 n (%)
same,"Abdominal distension, treatment-emergent adverse event",[6]; [9],3 (27.3) n (%)
same,"Blood triglycerides increased, treatment-emergent adverse event",[6]; [9],0 n (%)
same,"Constipation, treatment-emergent adverse event",[6]; [9],0 n (%)
same,"Decreased appetite, treatment-emergent adverse event",[6]; [9],5 (45.5) n (%)
same,"Diarrhea, treatment-emergent adverse event",[6]; [9],0 n (%)
same,"Dyspepsia, treatment-emergent adverse event",[6]; [9],0 n (%)
same,"Headache, treatment-emergent adverse event",[6]; [9],0 n (%)
same,"Lipase increased, treatment-emergent adverse event",[6]; [9],0 n (%)
same,"Nausea, treatment-emergent adverse event",[6]; [9],1 (9.1) n (%)
same,"Viral upper respiratory tract infection, treatment-emergent adverse event",[6]; [9],1 (9.1) n (%)
same,"Vomiting, treatment-emergent adverse event",[6]; [9],1 (9.1) n (%)
same,"White blood cell count increased, treatment-emergent adverse event",[6]; [9],1 (9.1) n (%)
same,"Abdominal discomfort, treatment-emergent adverse event",[6]; [10],2 (16.7) n (%)
same,"Abdominal distension, treatment-emergent adverse event",[6]; [10],1 (8.3) n (%)
same,"Blood triglycerides increased, treatment-emergent adverse event",[6]; [10],0 n (%)
same,"Constipation, treatment-emergent adverse event",[6]; [10],8 (66.7) n (%)
same,"Decreased appetite, treatment-emergent adverse event",[6]; [10],6 (50.0) n (%)
same,"Diarrhea, treatment-emergent adverse event",[6]; [10],3 (25.0) n (%)
same,"Dyspepsia, treatment-emergent adverse event",[6]; [10],3 (25.0) n (%)
same,"Headache, treatment-emergent adverse event",[6]; [10],3 (25.0) n (%)
same,"Lipase increased, treatment-emergent adverse event",[6]; [10],1 (8.3) n (%)
same,"Nausea, treatment-emergent adverse event",[6]; [10],0 n (%)
same,"Vomiting, treatment-emergent adverse event",[6]; [10],1 (8.3) n (%)
same,"White blood cell count increased, treatment-emergent adverse event",[6]; [10],0 n (%)
same,"Abdominal discomfort, treatment-emergent adverse event",[6]; [11],4 (25.0) n (%)
same,"Abdominal distension, treatment-emergent adverse event",[6]; [11],0 n (%)
same,"Blood triglycerides increased, treatment-emergent adverse event",[6]; [11],1 (6.3) n (%)
same,"Constipation, treatment-emergent adverse event",[6]; [11],8 (50.0) n (%)
same,"Decreased appetite, treatment-emergent adverse event",[6]; [11],10 (62.5) n (%)
same,"Diarrhea, treatment-emergent adverse event",[6]; [11],5 (31.3) n (%)
same,"Dyspepsia, treatment-emergent adverse event",[6]; [11],0 n (%)
same,"Headache, treatment-emergent adverse event",[6]; [11],1 (6.3) n (%)
same,"Lipase increased, treatment-emergent adverse event",[6]; [11],2 (12.5) n (%)
same,"Nausea, treatment-emergent adverse event",[6]; [11],2 (12.5) n (%)
same,"Vomiting, treatment-emergent adverse event",[6]; [11],2 (12.5) n (%)
same,"White blood cell count increased, treatment-emergent adverse event",[6]; [11],1 (6.3) n (%)
same,Tolerability,"[6]; all tirzepatide doses (5-, 10-, 15-mg groups), SC once weekly, 8 weeks",all tirzepatide doses were well tolerated
same,Severe hypoglycemia or nocturnal hypoglycemia events,"[6]; all treatment groups, 8 weeks",No severe hypoglycemia or nocturnal hypoglycemia events were reported
same,Injection-site or hypersensitivity AEs,"[6]; all treatment groups, SC abdominal wall, 8 weeks",No injection‐site or hypersensitivity AEs were reported
same,Deaths or serious AEs,"[6]; all treatment groups, SC once weekly, 8 weeks",No deaths or serious AEs occurred during the study
same,"Systolic and diastolic blood pressure, mean predose",[6]; participants treated with tirzepatide (Figure S3),no significant changes in blood pressure
same,"Fasting plasma glucose, LS mean decrease from baseline versus placebo (95% CI)","[7]; week 8, 5-mg group",52.7 (35.9‐69.6) mg/dL
same,"Fasting plasma glucose, LS mean decrease from baseline versus placebo (95% CI)","[7]; week 8, 10-mg group",69.1 (52.3‐85.9) mg/dL
same,"Fasting plasma glucose, LS mean decrease from baseline versus placebo (95% CI)","[7]; week 8, 15-mg group",68.9 (53.2‐84.6) mg/dL
same,"Triglyceride postdose (week 8), mean (SD)","[8]; 5-mg group, predose (week 1) 204 (56) mg/dL",161 (51) mg/dL
same,"Triglyceride postdose (week 8), mean (SD)","[8]; 10-mg group, predose (week 1) 172 (71) mg/dL",122 (38) mg/dL
same,"Triglyceride postdose (week 8), mean (SD)","[8]; 15-mg group, predose (week 1) 173 (121) mg/dL",122 (55) mg/dL
